Screening results (PubChem)
N-glyco inh = increase of ERlucT glycosylation luciferase signal, primary screen, N-linked glycosylation inhibitor project, D54 ERlucT cells, luminescence, set 2; D54 ERlucT glycosylation luciferase reporter, 24 h; percent of 100 nM tunicamycin response; reporter increase, % at 12.5 µM; actives 0.23% (n = 360,000); AID 588692, 2011;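 active = mean luciferase reporter signal, scaled so untreated is 0 and the glycosylation-blocking control 100, at or above a set limit in every replicate; inconclusive = mean reaches the limit but not every replicate does; inactive = mean below the limit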;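 note: luciferase carries N-glycosylation sites so blocking glycosylation raises the light; 0% = median of neutral control wells and 100% = median of 100 nM tunicamycin wells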
MsrA inhibitor = bovine MsrA enzyme inhibitors, primary screen, biochemical, absorbance, HTS. purified bovine MsrA, absorbance read-out. inhibition, % at 15.5 µM. actives 0.75% (n = 360,000); in the data active = inhibition above about 4.5%;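 note: 0% = vehicle wells with enzyme and 100% = reference inhibitor wells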
Vif inh = HIV Vif self-association inhibitors, primary screen, imaging, HEK293T, single point; HEK293T cells, Vif self-association by quenched fluorescence, 24 h; inhibition, % at 7.49 µM; actives 0.35% (n = 340,000); in the data active = inhibition above about 50%, passing the limit was not always enough; inconclusive = no clear call, values can overlap the other calls; inactive = below about 31%
aDG glyco up = activators of alpha-DG glycosylation, primary screen, uHTS, Pro5-aDG cells, AlphaScreen; alpha-DG glycosylation AlphaScreen (IIH6); 0% Pro5, 100% B10-LARGE cell signal; activation, % at 10 µM; actives 0.22% (n = 360,000);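 active = activation of at least 8% versus controls, or a plate z-score of at least 8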;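 note: Pro5 are CHO cells carrying HIG-tagged alpha-DG that lacks glycosylation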
bovine MsrA act = bovine MsrA enzyme activators, primary screen, biochemical, absorbance, HTS | AID 602163, 2012 | actives 0.3% (n = 360,000) | activation, % at 10.6 µM | purified bovine MsrA, absorbance read-out | Methionine sulfoxide reductase A (Bos taurus); in the data active = activation above about 7.5%;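 note: 0% = vehicle and 100% = reference activator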
UCH37 inh = inhibitors of human UCH37 deubiquitinase, primary screen, biochemical, Ub-AMC cleavage, fluorescence; Ubiquitin carboxyl-terminal hydrolase isozyme L5 (Homo sapiens), Q9Y5K5; inhibition, % (concentration not given with the values); purified proteasome/UCH37; actives 0.33% (n = 330,000);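 active = mean inhibition over replicate wells above about 20%, limit read from the data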;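 note: 0% = compound-free wells with enzyme and 100% = wells lacking proteasome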
Target sequence (Q9Y5K5 whole entry, looked up): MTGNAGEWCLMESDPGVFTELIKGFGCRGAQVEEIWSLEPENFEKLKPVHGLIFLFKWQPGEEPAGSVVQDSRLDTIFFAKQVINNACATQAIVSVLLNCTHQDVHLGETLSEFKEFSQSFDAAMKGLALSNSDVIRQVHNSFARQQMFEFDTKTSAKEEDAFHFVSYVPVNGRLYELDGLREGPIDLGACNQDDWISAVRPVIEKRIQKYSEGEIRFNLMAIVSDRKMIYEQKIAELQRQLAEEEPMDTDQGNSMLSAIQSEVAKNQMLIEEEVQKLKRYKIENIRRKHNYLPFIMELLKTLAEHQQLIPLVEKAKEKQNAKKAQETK
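Schedule: 30 min plus 25 min, room temperature / Material: human UCH37 within purified proteasomes / Technique: AMC fluorescence intensity at 355/460 nm / Buffer or medium: pH 7.4 Tris-HCl (50 mM) with ovalbumin, ATP-MgCl2, DTT / Controls: wells without proteasome as full block, compound-free enzyme plus substrate as uninhibited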
UCH37 confirm = retest of human UCH37 deubiquitinase inhibitors, confirmation, biochemical, Ub-AMC cleavage rate, fluorescence | shares compounds with UCH37 inh | Proteasome-bound UCH37 | inhibition, % at 20 µM | actives 27% (n = 480);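 active = average inhibition over replicates above about 50%, so the earlier screening hit is confirmed, limit read from the data; inactive = the rest, counted as false positives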;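 note: based on cleavage rate fitted by regression over a 30 min kinetic read; 0% = proteasome plus Ub-AMC and 100% = Ub-AMC without proteasome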
MsrA activ conf = bovine MsrA activators, retest, confirmation, biochemical, absorbance, HTS | shares compounds with bovine MsrA act | purified bovine MsrA, absorbance read-out | activation, % at 10.6 µM | actives 12% (n = 1,000) | AID 602270, 2012; in the data active = activation above about 4%;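 note: enzyme coupled to thioredoxin and thioredoxin reductase with NADPH; 0% = vehicle wells and 100% = reference activator wells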
The depositor's hits bear a star. Most compounds without a hit are left out; they make up all but 1.9% or so of the library.

Results for C[C@]12CCC3C(CCC4=CC(=NOCC(=O)NC(CCC(N)=O)C(=O)O)CC[C@@]43C)C1CCC2O (some centres not stated) ?
UCH37 inh: 2

Results for O=C(CSC1c2ccccc2-c2ccccc21)NN=Cc1ccccc1O ?
UCH37 inh: -4

Results for CCCCc1nc2ccccc2c(=O)n1-c1ccccc1[N+](=O)[O-] ?
N-glyco inh: -2; MsrA inhibitor: 0; aDG glyco up: 0; bovine MsrA act: 0; UCH37 inh: 24*

How did O=C1NC(=O)N(CCNc2ncc(C(F)(F)F)cc2Cl)C(=O)C1C=NOCc1c(F)cccc1Cl (configuration not stated) do in these assays?
UCH37 inh: -3

What do the screens show for `C[n+]1c2ccccc2nc2ccc(NCCO)cc21`?
N-glyco inh: 4; MsrA inhibitor: 0; Vif inh: inconclusive; aDG glyco up: 0; bovine MsrA act: 59*; UCH37 inh: 19; MsrA activ conf: 51*

What do the screens show for `CCOC(=O)c1cc(CC)sc1N=CC1C(=O)NC(=S)NC1=O`?
UCH37 inh: 5

What do the screens show for `C=C1C(=O)[C@@]23C[C@H]4[C@@H]5[C@@]6(C)CCC[C@@]57[C@@H]2[C@@H](O)[C@@H]1C[C@H]3[C@H]7N4C6`?
N-glyco inh: -6; MsrA inhibitor: 0; Vif inh: 1; aDG glyco up: 0; bovine MsrA act: 26*; UCH37 inh: 7; MsrA activ conf: 17*

How did OCCNc1c2c(nc3ccccc13)CCCC2 do in these assays?
N-glyco inh: -1; MsrA inhibitor: 3; Vif inh: 4; aDG glyco up: 1; bovine MsrA act: -3; UCH37 inh: 9

How did CCCCC(=NO)c1c[nH]c2ccccc12 do in these assays?
UCH37 inh: 3

What do the screens show for `O=c1c2ccccc2nc(-c2ccccc2)n1-c1ccccc1`?
N-glyco inh: 1; MsrA inhibitor: -1; Vif inh: -1; aDG glyco up: 0; bovine MsrA act: -3; UCH37 inh: -1

How did C/C(=N\N1CCCCCC1)c1c(O)n(-c2ccc(C)cc2)c(=O)[nH]c1=O do in these assays?
N-glyco inh: 2; MsrA inhibitor: 0; Vif inh: 68*; aDG glyco up: 0; bovine MsrA act: -11; UCH37 inh: 3

What do the screens show for `O=c1[nH]c(O)c(C=NC2CCCCC2)c(=O)[nH]1`?
N-glyco inh: 2; MsrA inhibitor: -1; Vif inh: -6; aDG glyco up: 0; bovine MsrA act: 0; UCH37 inh: 3

How did COc1cc(N2CCOCC2)ccc1C=C1C(=O)NC(=O)NC1=O do in these assays?
N-glyco inh: 3; MsrA inhibitor: 4; Vif inh: 5; aDG glyco up: 0; bovine MsrA act: -7

Results for Oc1ccc(C=NNP(=S)(c2ccccc2)c2ccccc2)c(O)c1O ?
UCH37 inh: 0

How did N#Cc1c(N=Cc2ccc(O)cc2O)sc2c1C1CCN2CC1 do in these assays?
UCH37 inh: 6

What do the screens show for `CNc1ccc2nc3ccccc3[n+](C)c2c1`?
N-glyco inh: -16; MsrA inhibitor: -1; Vif inh: -5; aDG glyco up: 2.7*; bovine MsrA act: 92*; MsrA activ conf: 74*

How did Cn1c(O)c(C=NC2CCCCC2)c(=O)[nH]c1=S do in these assays?
N-glyco inh: 1; MsrA inhibitor: 2; Vif inh: 7; aDG glyco up: 0; bovine MsrA act: 0; UCH37 inh: 22*

Results for CC12CC[C@H]3[C@@H](CCC4(O)C[C@H](O)CCC34/C=N/NC(=O)c3ccccc3[N+](=O)[O-])C1(O)CCC2C1=CC(=O)OC1 (some centres not stated) ?
N-glyco inh: 30*; MsrA inhibitor: 0; Vif inh: 7; aDG glyco up: 0; bovine MsrA act: 3

What do the screens show for `CCn1nc(-c2ccccc2)nc2c(=O)n(C)c(=O)nc1-2`?
N-glyco inh: 0; Vif inh: 7; aDG glyco up: 0; bovine MsrA act: 37*; UCH37 inh: 99*

How did Cc1cccc(-n2c(O)c(C=NCCN3CCNCC3)c(=O)[nH]c2=S)c1 do in these assays?
N-glyco inh: 4; MsrA inhibitor: 2; Vif inh: 0; aDG glyco up: 0; bovine MsrA act: -3; UCH37 inh: 2

How did CC(C)c1cccc(C(C)C)c1OCCn1ccnc1 do in these assays?
N-glyco inh: -3; MsrA inhibitor: 0; Vif inh: 1; aDG glyco up: 0; bovine MsrA act: 14*; UCH37 inh: 1; MsrA activ conf: -2

What do the screens show for `c1ccc2[nH]c(CCNC3CCCCC3)nc2c1`?
N-glyco inh: -5; MsrA inhibitor: 0; Vif inh: 3; aDG glyco up: 1; bovine MsrA act: 7.8*; UCH37 inh: -2; MsrA activ conf: -1

How did CN1CCN(c2ccc(S(C)(=O)=O)cc2[N+](=O)[O-])CC1 do in these assays?
N-glyco inh: 0; MsrA inhibitor: -1; Vif inh: -7; aDG glyco up: -1; bovine MsrA act: -2; UCH37 inh: 4

Results for C=C1C(=O)O[C@@H]2C[C@@H](C)[C@@H]3C4OC4C(=O)[C@@]3(C)[C@@H](O)[C@H]12 (some centres not stated) ?
N-glyco inh: -11; MsrA inhibitor: 0; Vif inh: 41*; aDG glyco up: 0; bovine MsrA act: -11; UCH37 inh: 6

How did CC12CC[C@H]3[C@@H](CCC4(O)C[C@H](O)CCC34C=NNC(=O)c3ccccc3F)C1(O)CCC2C1=CC(=O)OC1 (some centres not stated) do in these assays?
UCH37 inh: 1

Results for Cc1nc2c(=O)n(C)c(=O)nc-2n(C)n1 ?
N-glyco inh: -19; MsrA inhibitor: 0; Vif inh: 9; aDG glyco up: 0; bovine MsrA act: 18*; UCH37 inh: 100*; UCH37 confirm: 100*; MsrA activ conf: 13*
